Reference: ChEMBL document CHEMBL1152300, “Ligand specificity of constitutive androstane receptor as probed by induced-fit docking and mutagenesis” (J Med Chem, 2008)

What was measured:
[1] = target: T1, Nuclear receptor subfamily 1 group I member 3 (Mus musculus, UniProt O35627, T350A); experiment: Decrease in nuclear co-repressor receptor binding to mouse CAR T350A mutant […] at 10 uM by yeast two-hybrid assay; assay type: cell-based; design: scale not given: the % may be the effect or the level left
T1 sequence (O35627 whole entry T350A): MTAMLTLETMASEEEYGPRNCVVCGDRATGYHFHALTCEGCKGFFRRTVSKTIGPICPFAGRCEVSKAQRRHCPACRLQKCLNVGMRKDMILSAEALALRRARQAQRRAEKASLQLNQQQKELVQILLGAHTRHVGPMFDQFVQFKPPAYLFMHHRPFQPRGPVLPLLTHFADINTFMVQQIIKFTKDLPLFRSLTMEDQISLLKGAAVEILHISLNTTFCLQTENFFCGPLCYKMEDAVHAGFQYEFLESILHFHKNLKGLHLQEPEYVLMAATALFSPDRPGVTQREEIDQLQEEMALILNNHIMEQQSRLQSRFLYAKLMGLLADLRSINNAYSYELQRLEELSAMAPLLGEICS

[2] = target: T2, Nuclear receptor subfamily 1 group I member 3 (Mus musculus, UniProt O35627); experiment: Enhancement of steroid receptor coactivator 1 binding to wild type mouse CAR expressed in HEK293 cells at 10 uM by yeast two-hybrid assay; conditions: for fold induction at 10 µM: HEK293, mouse, read-out: FC
T2 sequence (O35627 whole entry): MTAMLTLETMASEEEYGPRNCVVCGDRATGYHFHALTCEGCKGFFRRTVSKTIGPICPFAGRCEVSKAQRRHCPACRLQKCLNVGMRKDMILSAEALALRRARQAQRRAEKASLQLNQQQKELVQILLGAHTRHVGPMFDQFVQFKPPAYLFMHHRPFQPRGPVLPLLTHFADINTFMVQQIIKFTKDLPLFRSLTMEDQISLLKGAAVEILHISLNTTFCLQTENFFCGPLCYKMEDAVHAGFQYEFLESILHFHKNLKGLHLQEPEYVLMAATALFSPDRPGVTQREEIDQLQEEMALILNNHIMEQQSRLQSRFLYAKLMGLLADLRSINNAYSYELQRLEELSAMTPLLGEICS

[3] = target: T2, Nuclear receptor subfamily 1 group I member 3; experiment: Activation of wild type mouse CAR expressed in HEK293 cells at 10 uM by mammalian one-hybrid transactivation assay; conditions: hek293, 10 µM
[4] = target: T2, Nuclear receptor subfamily 1 group I member 3; experiment: Increase in nuclear co-repressor receptor binding to wild type mouse CAR expressed in […] cells at 2 uM by yeast two-hybrid assay; assay type: cell-based
In short: (§1)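 Yeast two-hybrid: yeast expressing wild-type or mutant mouse CAR LBD plus SRC-1 or NCoR, selected on SD medium lacking Leu and Trp. Pooled colonies treated with DMSO or test chemical for 3.5 h. β-Galactosidase normalized to cell density. SRC-1 reference: wild-type + DMSO = 100. NCoR reference: 10 µM androstenol = 100. Mean ± SD, two independent determinations, each in triplicate.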

[5] = target: T3, Nuclear receptor subfamily 1 group I member 3 (Mus musculus, UniProt O35627, I252L); conditions: HEK293, mouse, read-out: Activity
T3 sequence (O35627 whole entry I252L): as the sequence (O35627 whole entry T350A) above, with I252L, A350T counted along it

[6] = target: T4, Nuclear receptor subfamily 1 group I member 3 (Mus musculus, UniProt O35627, L212A); experiment: Activation of mouse CAR L212A mutant expressed in HEK293 cells at 10 uM by mammalian one-hybrid assay; assay type: cell-based; conditions: hek293, 10 µM
T4 sequence (O35627 whole entry L212A): as the sequence (O35627 whole entry T350A) above, with L212A, A350T counted along it

[7] = target: T5, Nuclear receptor subfamily 1 group I member 3 (Mus musculus, UniProt O35627, F171A); experiment: Activation of mouse CAR F171A mutant expressed in HEK293 cells at 10 uM by mammalian one-hybrid assay; assay type: cell-based; conditions: hek293, 10 µM
T5 sequence (O35627 whole entry F171A): as the sequence (O35627 whole entry T350A) above, with F171A, A350T counted along it

[8] = target: T2, Nuclear receptor subfamily 1 group I member 3; experiment: Enhancement of steroid receptor coactivator 1 binding to wild type mouse CAR expressed in HEK293 cells at 2 uM by yeast two-hybrid assay; conditions: hek293, 2 µM
[9] = target: T6, Nuclear receptor subfamily 1 group I member 3 (Mus musculus, UniProt O35627, N175A); conditions: HEK293, mouse, read-out: Activity
T6 sequence (O35627 whole entry N175A): as the sequence (O35627 whole entry T350A) above, with N175A, A350T counted along it

[10] = target: T7, Nuclear receptor subfamily 1 group I member 3 (Mus musculus, UniProt O35627, S251L); experiment: Decrease in nuclear co-repressor receptor binding to mouse CAR S251L mutant […] at 10 uM by yeast two-hybrid assay; assay type: cell-based; design: scale not given: the % may be the effect or the level left
T7 sequence (O35627 whole entry S251L): as the sequence (O35627 whole entry T350A) above, with S251L, A350T counted along it

[11] = target: T1, Nuclear receptor subfamily 1 group I member 3; conditions: HEK293, mouse
[12] = target: T3, Nuclear receptor subfamily 1 group I member 3; experiment: (§2) Enhancement of steroid receptor coactivator 1 binding to mouse CAR I252L mutant […] at 10 uM by yeast two-hybrid assay; assay type: cell-based
[13] = target: T2, Nuclear receptor subfamily 1 group I member 3; experiment: Enhancement of steroid receptor coactivator 1 binding to wild type mouse CAR expressed in HEK293 cells at 1 uM by yeast two-hybrid assay; conditions: read-out: FC
[14] = target: Nuclear receptor subfamily 1 group I member 3 (Mus musculus, UniProt O35627, Y336A); conditions: HEK293, mouse, read-out: Activity
Chain of Nuclear receptor subfamily 1 group I member 3 (Mus musculus, UniProt O35627, Y336A) (O35627 whole entry Y336A): as the sequence (O35627 whole entry T350A) above, with Y336A, A350T counted along it

[15] = target: T8, Nuclear receptor subfamily 1 group I member 3 (Mus musculus, UniProt O35627, T350M); conditions: HEK293, mouse
T8 sequence (O35627 whole entry T350M): as the sequence (O35627 whole entry T350A) above, with A350M counted along it

[16] = target: T4, Nuclear receptor subfamily 1 group I member 3; experiment: Decrease in nuclear co-repressor receptor binding to mouse CAR L212A mutant […] at 10 uM by yeast two-hybrid assay; assay type: cell-based; design: scale not given: the % may be the effect or the level left
[17] = target: T7, Nuclear receptor subfamily 1 group I member 3; experiment: Effect on steroid receptor coactivator 1 binding to mouse CAR S251L mutant […] at 10 uM by yeast two-hybrid assay; assay type: cell-based; conditions: read-out: Activity
In short: (§3)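 Yeast two-hybrid assay. Yeast co-expressing wild-type or mutant mouse CAR LBD and the SRC-1 partner were selected on SD plates lacking leucine and tryptophan. Random colonies were pooled and amplified, then treated with DMSO or test chemical for 3.5 h. β-galactosidase activity was normalized to cell density and set relative to wild-type mCAR + SRC-1 with DMSO (=100). Mean ± standard deviation of two determinations, each in triplicate.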

[18] = target: Nuclear receptor subfamily 1 group I member 3 (Mus musculus, UniProt O35627, H213A); conditions: HEK293, mouse
Chain of Nuclear receptor subfamily 1 group I member 3 (Mus musculus, UniProt O35627, H213A) (O35627 whole entry H213A): as the sequence (O35627 whole entry T350A) above, with H213A, A350T counted along it

[19] = target: T8, Nuclear receptor subfamily 1 group I member 3; conditions: HEK293, mouse, read-out: Activity
[20] = target: T9, Nuclear receptor subfamily 1 group I member 3 (Mus musculus, UniProt O35627, L253F); conditions: HEK293, mouse
T9 sequence (O35627 whole entry L253F): as the sequence (O35627 whole entry T350A) above, with L253F, A350T counted along it

[21] = target: Nuclear receptor subfamily 1 group I member 3 (Mus musculus, UniProt O35627, L353A); experiment: Effect on steroid receptor coactivator 1 binding to mouse CAR L353A mutant […] at 10 uM by yeast two-hybrid assay; assay type: cell-based; conditions: read-out: Activity; in short: as §3
Chain of Nuclear receptor subfamily 1 group I member 3 (Mus musculus, UniProt O35627, L353A) (O35627 whole entry L353A): as the sequence (O35627 whole entry T350A) above, with A350T, L353A counted along it

[22] = target: T3, Nuclear receptor subfamily 1 group I member 3; experiment: as §2; assay type: cell-based; in short: as §1; remark: listed apart in the source
[23] = target: T5, Nuclear receptor subfamily 1 group I member 3; conditions: HEK293, mouse
[24] = target: T6, Nuclear receptor subfamily 1 group I member 3; experiment: Enhancement of steroid receptor co-activator 1 binding to mouse CAR N175A mutant […] at 10 uM by yeast two-hybrid assay; assay type: cell-based
[25] = target: T9, Nuclear receptor subfamily 1 group I member 3; experiment: Decrease in mouse CAR L253F mutant activation expressed in HEK293 cells at 10 uM by mammalian one-hybrid assay; assay type: cell-based; conditions: read-out: Activity
In short: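 GAL4-DBD fused to mouse CAR LBD (residues 118-358), wild-type or point mutant, cotransfected with UASx4-tk-luc reporter and pCMVβ into HEK293 cells. Cells were exposed to final 1 µM, 2 µM or 10 µM test chemical, or 0.1% v/v DMSO, for 24 h after transfection. Luciferase was normalized to β-galactosidase and set against empty GAL4 vector (=1.0). Mean ± standard deviation, three independent experiments.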

Row | SMILES | fold induction at 10 µM [2] | fold change (FC) [3] | fold change (FC) [4] | Activity [6] [%] | Activity [7] [%] | FC [8] | fold induction at 1 µM [13] | Activity [1] | inhibition at 10 µM [5] [%] | inhibition at 10 µM [9] [%] | Activity [10] | activity at 10 µM [11] [%] | Activity [12] | inhibition at 10 µM [14] [%] | activity at 10 µM [17] [%] | activity at 10 µM [18] [%] | inhibition at 10 µM [19] [%] | activity at 10 µM [20] [%] | activity at 10 µM [21] [%] | activity at 10 µM [23] [%] | also measured
1 | COc1ccc(C(c2ccc(OC)cc2)C(Cl)(Cl)Cl)cc1 [METHOXYCHLOR] | 2.5 | 1.4 | 4 | 50 | < 50 | 2.5 | 2.5 | >= 50% | 50 | ≥ 50 | >= 50% | < 50 | >= 50% | ≥ 50 | < 50 | < 50 | ≥ 50 | < 50 | < 50 | < 50 | activity at 10 µM [15]: < 50%; Activity [16]: >= 50%; Activity [22]: >= 50%
2 | C[C@]12CC[C@@H](O)C[C@@H]1CC[C@@H]1[C@@H]2CC[C@]2(C)C=CC[C@@H]12 [ANDROSTENOL] |  |  |  |  |  |  |  | >= 50% | < 50 | ≥ 50 | >= 50% | < 50 | > 150% | ≥ 50 | < 50 | < 50 | ≥ 50 | < 50 | < 50 | < 50 | Activity ([2]; mouse, hek293, 10 µM): Not Active; Activity [24]: > 150%; activity at 10 µM [15]: < 50%; Activity [16]: >= 50%; inhibition at 10 µM [25]: < 50%
3 | Clc1cnc(Oc2ccc(Oc3ncc(Cl)cc3Cl)cc2)c(Cl)c1 | 2.5 |  |  |  |  | 2.5 | 2.5 |  |  |  |  |  |  |  |  |  |  |  |  |  | 

Further lines, with some results ahead:

Row | fold induction at 10 µM [2] | fold change (FC) [3] | fold change (FC) [4] | Activity [6] [%] | Activity [7] [%] | FC [8] | fold induction at 1 µM [13] | SMILES | Activity [1] | inhibition at 10 µM [5] [%] | inhibition at 10 µM [9] [%] | Activity [10] | activity at 10 µM [11] [%] | Activity [12] | inhibition at 10 µM [14] [%] | activity at 10 µM [17] [%] | activity at 10 µM [18] [%] | inhibition at 10 µM [19] [%] | activity at 10 µM [20] [%] | activity at 10 µM [21] [%] | activity at 10 µM [23] [%] | also measured
4 | 2.5 | 2 | 4 | < 50 | > 100 | 2.5 | 2.5 | COc1ccccc1CC(CC(=O)Cc1ccccc1)OC (stereo unspecified) | >= 50% | < 50 | ≥ 50 | >= 50% | < 50 | >= 50% | ≥ 50 | < 50 | < 50 | ≥ 50 | < 50 | < 50 | < 50 | Activity [24]: > 150%; Activity [16]: >= 50%; inhibition at 10 µM [25]: < 50%; Activity [22]: > 50%
5 | 2.5 | 1.4 | 4 | 50 | > 100 | 2.5 | 2.5 | COc1ccc(C(=O)CCCc2ccccc2)cc1 | >= 50% | 50 | ≥ 50 | >= 50% | < 50 | > 150% | ≥ 50 | < 50 | < 50 | ≥ 50 | < 50 | < 50 | < 50 | Activity [24]: >= 50%; activity at 10 µM [15]: < 50%; inhibition at 10 µM [25]: < 50%; Activity [22]: >= 50%
6 | 2.5 |  | 4 |  |  | 2.5 | 2.5 | Clc1ccccc1C(c1ccccc1)(c1ccccc1)n1ccnc1 [CLOTRIMAZOLE] |  |  |  |  |  |  |  |  |  |  |  |  |  | 
